# MsrA inhibitor: inhibitors of bovine MsrA; purified bovine MsrA, absorbance read-out; inhibition, % at 15.5 µM; 360,000 tested, 0.75% active; AID 651718; in the data active means inhibition above about 4.5%;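 further: 0% = vehicle wells with enzyme and 100% = reference inhibitor wells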
# GalR3 antagonist: antagonists of human GalR3. HEK293 GalR3-CNG cAMP membrane potential fluorescence; galR3 body fused to GalR1 C-terminus. inhibition, % at 3 µM. 360,000 tested, 0.44% active;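 active means inhibition above the screen-wide average plus 3 SD, cut at about 13% in these data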;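 further: forskolin and galanin both at EC90 stimulate the cells; cAMP rise reported by CNG channel membrane potential dye signal; 0% = forskolin plus galanin with DMSO and 100% = forskolin alone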
# NadD block: inhibitors of Staphylococcus aureus NadD. 360,000 tested, 0.78% active. inhibition, % at 20 µM. purified NadD enzyme, colorimetric absorbance read-out; in the data active means inhibition above about 26%
# NR2E3 ag-1: agonists of human NR2E3 nuclear receptor | Q9Y5X4 | 360,000 tested, 0.35% active | AID 602229 | CHO-S Gal4-NCOR/VP16-NR2E3 two-hybrid, luciferase | inhibition of corepressor binding, % at 3.98 µM;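 active means inhibition above the mean of all tested compounds plus 3 SD, cut at about 70% in these data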;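 further: 0% = DMSO with NR2E3 transfected cells and 100% = cells lacking NR2E3 construct; higher means lower luciferase signal from less NR2E3 corepressor binding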
# Target sequence (Q9Y5X4 whole entry, looked up, the tested form may be a part): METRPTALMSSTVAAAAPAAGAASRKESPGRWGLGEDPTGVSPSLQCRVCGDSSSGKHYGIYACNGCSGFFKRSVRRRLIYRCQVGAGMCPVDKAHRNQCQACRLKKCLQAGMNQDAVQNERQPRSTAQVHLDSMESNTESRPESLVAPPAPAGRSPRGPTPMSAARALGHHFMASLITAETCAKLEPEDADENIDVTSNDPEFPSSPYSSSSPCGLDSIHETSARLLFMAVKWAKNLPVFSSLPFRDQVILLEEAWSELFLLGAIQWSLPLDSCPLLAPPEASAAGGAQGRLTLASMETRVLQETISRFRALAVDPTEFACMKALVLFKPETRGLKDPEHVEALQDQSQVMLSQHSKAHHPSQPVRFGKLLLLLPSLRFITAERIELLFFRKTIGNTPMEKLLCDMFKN
# NR2E3 ag-2: activates human photoreceptor nuclear receptor NR2E3; Q9Y5X4; GST-NR2E3/biotin-RetCOR TR-FRET, 1536-well; inhibition of corepressor binding, % at 4.78 µM; 320,000 tested, 0.12% active;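 active means percent inhibition above the cutoff of mean plus 3 SD of all tested compounds, set per screening campaign, cut at about 20% in these data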;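 further: 0% = DMSO wells and 100% = biotin wells as full block of FRET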
#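 Material: NR2E3–RetCOR corepressor complex / Incubation: Compound–protein incubation for 5 h at 4 °C / Dosing: compound at 4.8 µM, single dose / Detection: time-resolved FRET / Benchmarks: high control biotin, low control 0.6% DMSO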
# MsrA act: activators of bovine methionine sulfoxide reductase A; 360,000 tested, 0.3% active; purified bovine MsrA, absorbance read-out; activation, % at 10.6 µM; in the data active means activation above about 7.5%;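 further: 0% = vehicle and 100% = reference activator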
# NR2E3 ag confirm: confirmation of human NR2E3 agonists; AID 624378; inhibition, % at 3.98 µM; 2,300 tested, 51% active; CHO-S mammalian two-hybrid NR2E3-NCOR, luciferase luminescence; shares compounds with NR2E3 ag-1;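 active means average inhibition above a cutoff equal to the mean inhibition of all tested compounds plus one SD, cut at about 70% in these data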;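 further: 0% = DMSO in NR2E3 cells and 100% = DMSO in cells lacking NR2E3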
# VP16 counter: GAL4-VP16 reporter inhibition in NR2E3 agonist counterscreen; 2,300 tested, 29% active; shares compounds with NR2E3 ag-1; CHO-S GAL4-VP16 luciferase reporter, luminescence; inhibition, % at 3.98 µM;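 active means mean inhibition above a cutoff equal to the average over all tested compounds plus one standard deviation, cut at about 70% in these data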;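 further: luciferase from a UAS reporter driven by GAL4-VP16 transactivation; 0% = DMSO with VP16-transfected cells and 100% = DMSO with cells lacking VP16; higher means less reporter light so more repression of VP16 activity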
# The depositor's hits bear a star; . = not tested or not shown. Only some compounds are listed: those with a hit (about 2.5% of all), similar ones and a draw of the others.
SMILES,MsrA inhibitor,GalR3 antagonist,NadD block,NR2E3 ag-1,NR2E3 ag-2,MsrA act,NR2E3 ag confirm,VP16 counter
CCN(CC)CCOc1nnc(-c2ccc(C)cc2)c2ccccc12,0,-1,1,1,-3,2,.,.
O=C(CCC1CCCCC1)NCc1ccc(F)cc1,0,3,-2,-5,-1,-2,.,.
CC(C)c1ccc(/C=C2\SC(=S)N(CC(=O)NCCCN3CCOCC3)C2=O)cc1,0,-10,-8,-2,-1,-11,.,.
C=CCN1C(=O)/C(=C2/Sc3ccc(OC)cc3N2C)SC1=NCc1ccccc1,-1,-5,11,-3,4,-2,.,.
Clc1cc(Br)ccc1OCCCn1ccnc1,-1,-2,-4,-29,0,1,.,.
Cc1c(NC(=S)N/N=C/c2ccc(Br)cc2)c(=O)n(-c2ccccc2)n1C,3,1,5,8,0,-5,.,.
CC1CC(C)CN(CCCNC(=O)c2ccc3nc(N4CCOCC4)sc3c2)C1 (stereo unspecified),0,1,-9,2,5,-5,.,.
O=C(CN(C(=O)CNC(=O)c1cccs1)c1ccccc1F)NC1CCCCC1,-1,-11,2,-9,0,-1,.,.
CC(C)(C)c1ccc(OCC(O)CN2CCc3ccccc3C2)cc1 (stereo unspecified),-1,-9,-9,85*,3,-2,-3,2
CCOC(=O)C1CCN(C(=O)CSCc2nc(-c3ccc(OCC)cc3)oc2C)CC1,-1,-4,1,-7,-2,0,.,.
Cc1ccccc1Cn1nnc(C(=O)Nc2cccc(C)c2C)c1N,0,-6,-11,66,4,-2,87*,36
COc1ccc2oc(C(=O)OCC(=O)N3C(C)CCCC3C)c(C)c2c1 (stereo unspecified),0,-3,-7,-21,3,-3,.,.
COC(=O)C1=C(CN2CCCc3ccccc32)NC(=O)NC1c1ccc(F)cc1 (stereo unspecified),1,5,0,84*,2,-12,67,67
CC(C)=NNc1nc2c(c(=O)n(C)c(=O)n2C)n1CCc1ccccc1,0,-3,0,-38,10,-5,.,.
CCc1[nH]nc(C(=O)N2CCCC(C(=O)c3cccc(C(F)(F)F)c3)C2)c1C (stereo unspecified),0,-2,6,49,-4,1,20,31
CC(=O)NC(C)c1nc2ccccc2n1CC(=O)N1C(C)CCCC1C (stereo unspecified),1,-1,-3,0,1,-11,.,.
Cc1ccc(CNC(=O)c2ccc(N3CCCC3=O)cc2)cc1,0,-5,6,-28,0,-4,.,.
Cc1ccc(N(C)S(=O)(=O)c2cccc(C(=O)NNC(=O)c3ccncc3)c2)cc1,0,-3,0,21,1,-12,.,.
COc1ccccc1NC(=O)Cc1nn(C)c(=O)c2ccccc12,.,.,4,74*,1,-3,73*,69
Cc1ccc(C(=O)NNC(=S)NC(=O)c2ccccc2)cc1,2,-1,3,23,6,-7,.,.
C/C(=N\NC(=O)c1ccccc1-n1cccc1)c1ccccn1,0,2,-3,-10,.,2,.,.
Cn1c(C(=O)N2CCOCC2)cc2c(=O)n3ccccc3nc21,3,0,-1,0,2,-3,.,.
COc1ccc(C(=O)c2ccc(Br)cc2)c2ccccc12,-1,4,3,6,1,-14,.,.
Cc1ccc(-c2nc(CSCC(=O)NCC3CCCO3)c(C)o2)cc1 (stereo unspecified),-1,-6,1,49,1,-2,62,45
CN(CC(=O)Nc1ccc(F)c(F)c1F)C(=O)CCCc1nc2ccccc2c(=O)[nH]1,0,-5,-2,14,3,-3,.,.
SMILES,MsrA inhibitor,GalR3 antagonist,NadD block,NR2E3 ag-1,NR2E3 ag-2,MsrA act,NR2E3 ag confirm,VP16 counter
COc1ccc(/C=C/C(=O)OCC(=O)NC2CCCC(C)C2C)c(OC)c1 (stereo unspecified),0,-8,-5,2,.,-7,.,.
O=C(Nc1ccc(N2CCN(C(=O)c3ccccc3)CC2)cc1)c1ccc2c(c1)OCO2,0,-8,3,66,1,-2,85*,46
CSc1ccccc1OCc1cc(C(=O)N2CCCC(C)C2)no1 (stereo unspecified),0,1,-9,-174,-4,-4,.,.
Cc1nc2ccc(NS(=O)(=O)c3ccc(C)c(C)c3)cc2s1,1,-5,1,81*,2,0,96*,80*
COc1ccc(NS(=O)(=O)c2cc(NC(=O)CCNC(C)=O)ccc2N2CCCCC2)cc1,0,-6,0,-17,2,-1,.,.
NC(=S)N=Nc1c(O)n(CCCl)c2ccc(Cl)cc12,2,-3,-2,50,5,-4,33,7
COC(=O)c1ccccc1NC(=O)CSc1nc(C)cc(C)n1,1,-3,-2,16,4,-10,.,.
Cc1coc2cc3oc(=O)c(CCC(=O)NC4CC4)c(C)c3cc12,2,-2,0,70*,0,0,85*,54
OC(c1cc(-c2ccc(C(F)(F)F)cc2)nc(C(F)(F)F)c1)C1CCCCN1 (stereo unspecified),-4,-13,-7,92*,-1,-2,59,48
Cc1cccc(CSc2cccc3cccnc23)c1,0,-3,4,88*,3,0,-51,-104
Cc1cc(C(=O)CSc2nc3ccccc3c(=O)n2C)c(C)n1Cc1ccc2c(c1)OCO2,0,2,15,69,-4,-2,95*,76*
O=C(C[C@@H]1CC[C@H](NC(=O)Nc2ccc(F)cc2)[C@@H](CO)O1)NCc1cccc(F)c1,0,-4,.,.,.,.,.,.
Cc1nc2ccc(NS(=O)(=O)c3c(F)cc(F)cc3Br)cc2s1,-1,-8,-2,75*,2,-4,72*,62
Cc1nn(-c2ccccc2)c(N2CCCCC2)c1/C=N/NC(=O)c1ccncc1,1,-7,1,-1,0,-1,.,.
Cc1cc(NC2CCCC2)n2ncc(-c3ccccc3)c2n1,0,-10,5,56,-1,-4,21,-67
COc1ccc(OC)c(NC(=O)c2nnn(CCc3ccccc3)c2N)c1,0,4,-5,-19,4,-2,.,.
Clc1ccccc1C(c1ccccc1)(c1ccccc1)n1ccnc1,-2,1,12,60,-28,-1,70,54
COc1ccc(Cl)cc1Cn1c(C)c(C(=O)NCc2cccc(Cl)c2)sc1=O,1,-5,-2,76*,.,-1,75*,4
O=C(C[n+]1ccc2ccccc2c1)c1cccc2ccccc12,1,-6,1,-16,-4,-6,.,.
CCOCCOC(=O)c1[nH]c2c(c1C)C(=O)CC(c1cc(OC)c(OC)c(OC)c1)C2 (stereo unspecified),-1,-10,-5,64,-6,-11,19,28

# Screens: PubChem, several laboratories
